Reference: ChEMBL document CHEMBL1157731, “Novel KCNQ2/Q3 agonists as potential therapeutics for epilepsy and neuropathic pain” (J Med Chem, 2010)

Key:
[1] = biological target: T1, Type-1 angiotensin II receptor (Homo sapiens) (UniProt P30556); assay: Displacement of [125I][Sar1,Ile8]-AT2 from human recombinant AT1 angiotensin receptor expressed in HEK293 cells at 10 uM; format: cell-based
T1 sequence (whole entry): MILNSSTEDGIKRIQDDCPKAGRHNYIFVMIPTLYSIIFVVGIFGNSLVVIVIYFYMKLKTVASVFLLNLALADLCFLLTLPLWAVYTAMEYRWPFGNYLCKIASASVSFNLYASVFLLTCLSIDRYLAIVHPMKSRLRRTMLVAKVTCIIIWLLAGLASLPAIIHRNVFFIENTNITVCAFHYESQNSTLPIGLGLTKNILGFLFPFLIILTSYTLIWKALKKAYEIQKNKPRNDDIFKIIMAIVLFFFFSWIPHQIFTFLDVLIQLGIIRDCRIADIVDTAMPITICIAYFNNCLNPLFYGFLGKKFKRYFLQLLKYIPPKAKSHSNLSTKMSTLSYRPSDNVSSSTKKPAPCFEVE

[2] = Displacement of radioligand from opiate receptor at 10 uM
Mus musculus = assay: Anticonvulsant activity against maximal electroshock-induced seizures in po dosed CD1 mouse model treated 30 mins before electroshock application; format: functional, organism-based
How it was run: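 Male CD-1 mice dosed po (10 mL/kg in 5% DMSO/95% of 0.5% HPMC/1% Tween 80) 30 min before corneal electroshock at 50 mA for 0.2 s, with 1% proparacaine in each eye. Latency to hindlimb extension recorded to 0.1 s. No extension within 6 s scored as protected (latency 6 s). Reported as protected/tested (8 per group), or EC50 derived from latency scores.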

[3] = biological target: Adrenergic receptor alpha-1 (Rattus norvegicus) (UniProt P15823+P23944+P43140); assay: Displacement of [3H]prazosin from adrenergic receptor 1 alpha in rat cerebral cortex at 10 uM; format: tissue-based
[4] = biological target: Sodium-dependent noradrenaline transporter (Homo sapiens) (UniProt P23975); assay: Binding affinity to NET at 10 uM by displacement assay
[5] = biological target: T2, Cholecystokinin receptor type A (Homo sapiens) (UniProt P32238); assay: Displacement of radioligand from cholecystokinin A receptor at 10 uM
T2 sequence (whole entry): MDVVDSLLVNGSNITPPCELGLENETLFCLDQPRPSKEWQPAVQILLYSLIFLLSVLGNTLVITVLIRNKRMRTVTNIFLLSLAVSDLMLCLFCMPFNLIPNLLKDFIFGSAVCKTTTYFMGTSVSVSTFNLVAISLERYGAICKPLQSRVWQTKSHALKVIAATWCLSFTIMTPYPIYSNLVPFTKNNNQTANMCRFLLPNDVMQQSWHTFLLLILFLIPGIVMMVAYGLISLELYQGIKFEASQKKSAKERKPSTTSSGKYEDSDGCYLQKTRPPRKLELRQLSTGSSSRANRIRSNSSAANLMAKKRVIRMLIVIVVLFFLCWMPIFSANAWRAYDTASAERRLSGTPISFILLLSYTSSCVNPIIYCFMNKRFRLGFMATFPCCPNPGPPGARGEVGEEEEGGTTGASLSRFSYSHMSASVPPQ

[6] = biological target: Sodium-dependent dopamine transporter (Homo sapiens) (UniProt Q01959); assay: Binding affinity to DAT at 10 uM by displacement assay
[7] = biological target: Histamine H1 receptor (Homo sapiens) (UniProt P35367); assay: Displacement of radioligand from histamine H1 receptor at 10 uM
[8] = biological target: T3, 5-hydroxytryptamine receptor 1A (Homo sapiens) (UniProt P08908); assay: Displacement of radioligand from 5HT1A receptor at 10 uM by displacement assay
T3 sequence (whole entry): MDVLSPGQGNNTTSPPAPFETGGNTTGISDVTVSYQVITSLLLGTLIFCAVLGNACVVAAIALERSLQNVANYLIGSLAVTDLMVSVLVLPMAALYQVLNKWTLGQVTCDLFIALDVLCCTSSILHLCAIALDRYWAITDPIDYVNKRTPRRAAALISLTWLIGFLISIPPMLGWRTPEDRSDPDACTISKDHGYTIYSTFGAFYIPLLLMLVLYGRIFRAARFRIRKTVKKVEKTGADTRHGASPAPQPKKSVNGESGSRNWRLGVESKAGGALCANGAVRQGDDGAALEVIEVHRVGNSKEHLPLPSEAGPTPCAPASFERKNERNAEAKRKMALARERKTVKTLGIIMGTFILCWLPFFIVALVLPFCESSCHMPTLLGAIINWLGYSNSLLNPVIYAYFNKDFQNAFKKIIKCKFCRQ

[9] = biological target: T4, Glucocorticoid receptor (Homo sapiens) (UniProt P04150); assay: Binding affinity to glucocorticoid receptor at 10 uM by displacement assay
T4 sequence (whole entry): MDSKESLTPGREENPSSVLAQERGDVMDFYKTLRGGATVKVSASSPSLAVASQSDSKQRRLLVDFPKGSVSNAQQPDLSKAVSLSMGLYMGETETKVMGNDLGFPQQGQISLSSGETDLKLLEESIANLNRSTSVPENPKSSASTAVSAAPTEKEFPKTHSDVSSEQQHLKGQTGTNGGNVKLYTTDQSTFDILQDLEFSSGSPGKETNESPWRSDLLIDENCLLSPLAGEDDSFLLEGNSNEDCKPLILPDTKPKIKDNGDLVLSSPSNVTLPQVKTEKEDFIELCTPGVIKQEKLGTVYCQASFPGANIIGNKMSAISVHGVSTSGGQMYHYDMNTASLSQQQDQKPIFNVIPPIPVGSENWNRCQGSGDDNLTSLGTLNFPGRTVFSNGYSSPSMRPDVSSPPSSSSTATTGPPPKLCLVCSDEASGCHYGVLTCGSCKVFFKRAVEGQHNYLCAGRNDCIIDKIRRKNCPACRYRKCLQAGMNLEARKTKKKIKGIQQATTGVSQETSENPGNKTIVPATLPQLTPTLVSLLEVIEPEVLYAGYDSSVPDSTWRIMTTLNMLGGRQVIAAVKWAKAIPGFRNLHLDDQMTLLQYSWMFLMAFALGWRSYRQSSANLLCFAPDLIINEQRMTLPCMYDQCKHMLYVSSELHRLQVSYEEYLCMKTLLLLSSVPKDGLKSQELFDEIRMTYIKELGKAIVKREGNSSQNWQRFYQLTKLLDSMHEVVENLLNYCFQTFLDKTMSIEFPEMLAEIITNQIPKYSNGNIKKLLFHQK

[10] = Binding affinity to central-type benzodiazepine receptor at 10 uM by displacement assay

Chain of Sodium-dependent dopamine transporter (Homo sapiens) (Q01959 whole entry): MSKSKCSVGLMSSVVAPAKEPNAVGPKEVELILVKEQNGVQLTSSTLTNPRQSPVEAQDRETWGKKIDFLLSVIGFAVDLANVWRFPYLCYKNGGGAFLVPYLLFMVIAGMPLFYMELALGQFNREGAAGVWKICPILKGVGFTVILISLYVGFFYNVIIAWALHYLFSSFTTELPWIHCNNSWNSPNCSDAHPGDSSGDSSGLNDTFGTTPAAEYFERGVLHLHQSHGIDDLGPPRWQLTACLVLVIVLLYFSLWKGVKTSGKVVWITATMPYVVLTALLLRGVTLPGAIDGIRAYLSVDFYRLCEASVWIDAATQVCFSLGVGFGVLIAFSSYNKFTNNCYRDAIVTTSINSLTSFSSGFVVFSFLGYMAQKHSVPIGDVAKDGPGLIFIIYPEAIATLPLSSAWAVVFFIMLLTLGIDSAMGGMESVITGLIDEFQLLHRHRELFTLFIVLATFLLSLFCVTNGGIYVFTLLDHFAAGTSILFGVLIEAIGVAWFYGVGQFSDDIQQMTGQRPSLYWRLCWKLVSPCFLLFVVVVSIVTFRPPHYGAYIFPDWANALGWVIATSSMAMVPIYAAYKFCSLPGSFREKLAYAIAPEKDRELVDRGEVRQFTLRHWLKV
Chain of Histamine H1 receptor (Homo sapiens) (P35367 whole entry): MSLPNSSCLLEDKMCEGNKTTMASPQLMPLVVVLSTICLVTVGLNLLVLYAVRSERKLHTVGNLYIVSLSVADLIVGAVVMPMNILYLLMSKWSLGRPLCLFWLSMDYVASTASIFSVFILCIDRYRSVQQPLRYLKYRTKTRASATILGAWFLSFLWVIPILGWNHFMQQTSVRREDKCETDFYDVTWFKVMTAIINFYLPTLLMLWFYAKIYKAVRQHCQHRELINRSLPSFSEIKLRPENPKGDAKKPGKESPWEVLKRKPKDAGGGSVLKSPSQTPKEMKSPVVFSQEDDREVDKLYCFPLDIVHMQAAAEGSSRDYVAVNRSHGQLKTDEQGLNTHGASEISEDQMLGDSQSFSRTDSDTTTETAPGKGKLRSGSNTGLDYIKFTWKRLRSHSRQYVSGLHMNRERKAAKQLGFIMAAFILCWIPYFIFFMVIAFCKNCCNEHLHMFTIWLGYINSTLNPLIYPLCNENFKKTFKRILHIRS
Chain of Sodium-dependent noradrenaline transporter (Homo sapiens) (P23975 whole entry): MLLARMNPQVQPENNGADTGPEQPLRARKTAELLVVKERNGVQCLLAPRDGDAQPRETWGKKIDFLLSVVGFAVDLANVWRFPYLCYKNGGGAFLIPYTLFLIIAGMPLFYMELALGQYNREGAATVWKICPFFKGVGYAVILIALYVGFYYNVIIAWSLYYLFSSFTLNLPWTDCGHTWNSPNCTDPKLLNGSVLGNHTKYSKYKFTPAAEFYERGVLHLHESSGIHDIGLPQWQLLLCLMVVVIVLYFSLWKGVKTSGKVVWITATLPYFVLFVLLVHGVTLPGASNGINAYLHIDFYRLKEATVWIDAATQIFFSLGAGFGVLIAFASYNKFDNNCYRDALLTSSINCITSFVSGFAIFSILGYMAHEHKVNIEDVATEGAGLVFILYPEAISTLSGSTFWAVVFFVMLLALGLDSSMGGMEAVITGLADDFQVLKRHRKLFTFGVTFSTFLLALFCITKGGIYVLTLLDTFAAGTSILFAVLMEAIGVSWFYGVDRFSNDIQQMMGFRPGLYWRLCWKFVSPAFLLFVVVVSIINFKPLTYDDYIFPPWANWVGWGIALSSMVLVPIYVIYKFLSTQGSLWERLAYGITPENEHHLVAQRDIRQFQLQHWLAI

Activity [1] [%]	Activity [2] [%]	Activity [3] [%]	Activity [4] [%]	Activity [5] [%]	Activity [6] [%]	Activity [7] [%]	Activity [8] [%]	Activity [9] [%]	Activity [10] [%]	SMILES	EC50 (Mus musculus) [mg/kg]
18	16	0	34	53	21	0	0	14	0	Cn1/c(=N/NC(=O)CC2CCCC2)sc2cc(OC(F)(F)F)ccc21	< 10
14	11	11	43	11	0	0	18	0	22	CC(C)OC(=O)N/N=c1\sc2cc(OC(F)(F)F)ccc2n1C	8.8
0	0	0	14	0	0	22	0	0	0	Cn1/c(=N/NC(=O)CC(C)(C)C)sc2cc(OC(F)(F)F)ccc21	4.4
